Measured values published in ChEMBL document CHEMBL3875165, “Novel broad-spectrum and long-acting parenteral cephalosporins having an acyl cyanamide moiety at the C-3 terminal: Synthesis and structure-activity relationships” (Eur J Med Chem, 2016).
Converted amounts (≈) assume the structure as drawn.

Legend:
[1] = AUC (0 to infinity) in monkey at 20 mg/kg, iv administered as bolus dose by HPLC method; format: ADME, organism-based, Macaca mulatta; design: dose 20 mg/kg, time infinity, route intravenous; settings: rhesus monkey, in vivo
In short: (§1)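 Three monkeys per group received a single iv bolus of 20 mg/kg (1 mL/kg). Plasma levels were measured by HPLC. AUC0-∞, CLtot and T1/2 came from a 2-compartment fit.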

[2] = Half life in monkey at 20 mg/kg, iv administered as bolus dose by HPLC method; format: ADME, organism-based, Macaca mulatta; settings: rhesus monkey, in vivo; in short: as §1
[3] = Total clearance in monkey at 20 mg/kg, iv administered as bolus dose by HPLC method; format: ADME, organism-based, Macaca mulatta; settings: rhesus monkey, in vivo; in short: as §1
[4] = Protein binding in ICR mouse plasma after 30 mins by ultra-filtration method; format: ADME, cell-free; settings: read-out: PPB (converted)
In short: (§2)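 Mouse or monkey plasma was adjusted to pH 7 with CO2 and spiked with compound to a final 10 µg/ml. It was incubated 30 min at 37 °C, then ultrafiltered by centrifugation at 3200 rpm for 30 min at 25 °C. Free drug in the filtrate was measured by bioassay to give the bound fraction.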

[5] = Protein binding in cynomolgus monkey plasma after 30 mins by ultra-filtration method; format: ADME, cell-free, Macaca fascicularis; settings: read-out: PPB (converted); in short: as §2
[6] = system: Staphylococcus aureus; test: Antibacterial activity against Staphylococcus aureus SMITH after 20 hrs by agar dilution method; format: functional
In short: (§3)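 Agar dilution MIC on Sensitivity Disk Agar-N with 2-fold serial drug dilutions. Overnight Mueller Hinton broth cultures were diluted to about 10^6 CFU/mL, and 1 µL spots were applied. Plates were incubated 20 h at 37 °C before scoring.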

[7] = system: Streptococcus pneumoniae; test: Antibacterial activity against penicillin-resistant Streptococcus pneumoniae SR16675 after 20 hrs by agar dilution method; format: functional; settings: SR16675, 20 h
In short: (§4)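 Agar dilution on Sensitivity Disk Agar-N. Overnight Mueller Hinton broth cultures were diluted to about 10^6 CFU/mL, and 1 µL spots were placed on agar plates holding 2-fold serial dilutions of antibiotic. Plates were incubated 20 h at 37 °C and then MICs were scored.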

[8] = system: Streptococcus pneumoniae; test: Antibacterial activity against penicillin-resistant Streptococcus pneumoniae SR16750 after 20 hrs by agar dilution method; format: functional; settings: SR16750, 20 h; in short: as §4
[9] = system: Haemophilus influenzae; test: Antibacterial activity against beta-lactamase non-producing penicillin-resistant Haemophilus influenzae SR11435 after 20 hrs by agar dilution method; format: functional; settings: SR11435, 20 h; in short: as §4
[10] = system: Haemophilus influenzae; test: Antibacterial activity against beta-lactamase non-producing penicillin-resistant Haemophilus influenzae SR24106 after 20 hrs by agar dilution method; format: functional; settings: SR24106, 20 h; in short: as §4
[11] = system: Moraxella catarrhalis; test: Antibacterial activity against Moraxella catarrhalis SR24290 after 20 hrs by agar dilution method; format: functional; settings: SR24290, 20 h; in short: as §3
[12] = system: Escherichia coli; test: Antibacterial activity against Escherichia coli NIHJ JC-2 after 20 hrs by agar dilution method; format: functional; settings: NIHJ JC-2, 20 h; in short: as §3
[13] = system: Streptococcus pneumoniae; test: Antibacterial activity against penicillin-susceptible Streptococcus pneumoniae SR16605 infected in sc dosed mouse assessed as protection against bacterial infection by measuring increase in mouse survival administered 1 and 5 hrs post infection measured after 7 days; format: functional
In short: (§5)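 Mouse septicemia model in six-week-old male Jcl:ICR mice (19 to 25 g). Mice were infected intraperitoneally with 0.5 mL of S. pneumoniae suspension in hog mucin. Compound was given subcutaneously 1 and 5 h after infection. Mortality was recorded over 7 days, and ED50 with 90% confidence limits was derived by the logit method.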

[14] = system: Streptococcus pneumoniae; test: Antibacterial activity against penicillin-resistant Streptococcus pneumoniae SR16754 infected in sc dosed mouse assessed as protection against bacterial infection by measuring increase in mouse survival administered 1 and 5 hrs post infection measured after 7 days; format: functional; in short: as §5
[15] = system: Streptococcus pneumoniae; test: Antibacterial activity against penicillin-susceptible Streptococcus pneumoniae SR16605 after 20 hrs by agar dilution method; format: functional; settings: SR16605, 20 h; in short: as §4
[16] = system: Streptococcus pneumoniae; test: Antibacterial activity against penicillin-resistant Streptococcus pneumoniae SR16754 after 20 hrs by agar dilution method; format: functional; settings: SR16754, 20 h; in short: as §4
[17] = system: Streptococcus pneumoniae; test: Potency index, ratio of Ceftriaxone MIC to compound MIC for penicillin-susceptible Streptococcus pneumoniae SR16605; format: functional
[18] = Half life in mouse at 20 mg/kg, iv administered as bolus dose by band-culture bioassay; settings: in vivo
[19] = Total clearance in mouse at 20 mg/kg, iv administered as bolus dose by band-culture bioassay; settings: in vivo
[20] = AUC (0 to infinity) in mouse at 20 mg/kg, iv administered as bolus dose by band-culture bioassay; settings: in vivo

Structure (SMILES) | AUC [1] | half-life [2] | clearance [3] | fraction unbound at 0.5 h [4] | fraction unbound at 0.5 h [5] | MIC [6] | MIC [7] | MIC [8] | MIC [9] | MIC [10] | MIC [11] | MIC [12] | ED50 [13] | ED50 [14] | MIC [15] | MIC [16] | Ratio [17] | half-life [18] | clearance [19] | AUC(0-inf) [20]
CCO/N=C(\C(=O)N[C@@H]1C(=O)N2C(C(=O)[O-])=C(/C=C/C[n+]3ccc(-c4nc(/C([O-])=N/C#N)cs4)cc3)CS[C@H]12)c1csc(N)n1.[Na+] | 37500 ng·h/mL | 3.88 h | 0.49 mL/min/kg | 0.81 | 0.27 | 0.5 µg/mL | 0.25 µg/mL | 0.25 µg/mL | 0.031 µg/mL | 0.063 µg/mL | 1 µg/mL | 0.063 µg/mL | 0.017 mg/kg | 0.71 mg/kg | 0.008 µg/mL | 0.25 µg/mL | 2 - 3 | 0.67 h | 16 mL/min/kg | 20900 ng·h/mL
CO/N=C(\C(=O)N[C@@H]1C(=O)N2C(C(=O)O)=C(CSc3nc(=O)c(=O)[nH]n3C)CS[C@H]12)c1csc(N)n1 [CEFTRIAXONE] | 21900 ng·h/mL | 1.95 h | 0.77 mL/min/kg | 0.06 | 0.05 | 2 µg/mL (≈ 3.61 µM) | 1 µg/mL (≈ 1.8 µM) | 2 µg/mL (≈ 3.61 µM) | 0.125 µg/mL (≈ 0.225 µM) | 0.25 µg/mL (≈ 0.451 µM) | 1 µg/mL (≈ 1.8 µM) | 0.125 µg/mL (≈ 0.225 µM) | 0.11 mg/kg | 5.65 mg/kg | 0.016 µg/mL (≈ 0.0289 µM) | 1 µg/mL (≈ 1.8 µM) | – | 0.64 h | 5.49 mL/min/kg | 60800 ng·h/mL
